In ChEMBL document CHEMBL1153621, “Regioselective reaction: synthesis, characterization and pharmacological studies of some new Mannich bases derived from 1,2,4-triazoles” (2009):
In brackets after ≈: the same amount, converted by molar mass.

How the values were obtained:
Format in all cases: functional
Pseudomonas aeruginosa = test: Antibacterial activity against Pseudomonas aeruginosa after 16 to 18 hrs by serial dilution method
Method in brief: (§1)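 MIC by serial dilution: compound dissolved in serially diluted DMF, a standard drop of prepared culture added to each dilution, incubated 16–18 h at 37 °C; MIC taken as the endpoint.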

Staphylococcus aureus = test: Antibacterial activity against Staphylococcus aureus after 16 to 18 hrs by serial dilution method; method in brief: as §1
Escherichia coli = test: Antibacterial activity against Escherichia coli after 16 to 18 hrs by serial dilution method; method in brief: as §1
Bacillus subtilis = test: Antibacterial activity against Bacillus subtilis after 16 to 18 hrs by serial dilution method; method in brief: as §1
Candida albicans = test: Antifungal activity against Candida albicans after 16 to 18 hrs by serial dilution method; method in brief: as §1

Row | Structure (SMILES) | MIC (Pseudomonas aeruginosa) [µg/mL] | MIC (Staphylococcus aureus) [µg/mL] | MIC (Escherichia coli) [µg/mL] | MIC (Bacillus subtilis) [µg/mL] | MIC (Candida albicans) [µg/mL]
1 | Cc1nn(CN2CCN(C)CC2)c(=S)n1/N=C/c1c[nH]nc1-c1ccccc1 | 6 (≈ 15.1 µM) | 6 (≈ 15.1 µM) | 12.5 (≈ 31.5 µM) | 6 (≈ 15.1 µM) | 6 (≈ 15.1 µM)
2 | NC(=O)N/N=C/c1ccc([N+](=O)[O-])o1 [NITROFURAZONE] | 12.5 (≈ 63.1 µM) | 12.5 (≈ 63.1 µM) | 6 (≈ 30.3 µM) | 12.5 (≈ 63.1 µM) | 
3 | CCCc1nn(CN2CCN(C)CC2)c(=S)n1/N=C/c1c[nH]nc1-c1ccc(OC)cc1 | 6 (≈ 13.2 µM) | 6 (≈ 13.2 µM) | 12.5 (≈ 27.5 µM) | 12.5 (≈ 27.5 µM) | 6 (≈ 13.2 µM)
4 | Cc1n[nH]cc1/C=N/n1c(C)nn(CN2CCN(C)CC2)c1=S | 6 (≈ 17.9 µM) | 12.5 (≈ 37.4 µM) | 6 (≈ 17.9 µM) | 6 (≈ 17.9 µM) | 6 (≈ 17.9 µM)
5 | CN1CCN(Cn2nc(-c3ccccc3)n(/N=C/c3c[nH]nc3-c3ccccc3)c2=S)CC1 | 6 (≈ 13.1 µM) | 6 (≈ 13.1 µM) | 6 (≈ 13.1 µM) | 12.5 (≈ 27.3 µM) | 6 (≈ 13.1 µM)
6 | CCCc1nn(CN2CCN(C)CC2)c(=S)n1/N=C/c1c[nH]nc1-c1ccc(C)cc1 | 6 (≈ 13.7 µM) | 6 (≈ 13.7 µM) | 6 (≈ 13.7 µM) | 12.5 (≈ 28.5 µM) | 6 (≈ 13.7 µM)
7 | Cc1ccc(-c2n[nH]cc2/C=N/n2c(C)nn(CN3CCN(C)CC3)c2=S)cc1 | 12.5 (≈ 30.4 µM) | 12.5 (≈ 30.4 µM) | 6 (≈ 14.6 µM) | 6 (≈ 14.6 µM) | 6 (≈ 14.6 µM)
8 | CCCc1nn(CN2CCN(C)CC2)c(=S)n1/N=C/c1c[nH]nc1-c1ccccc1 | 12.5 (≈ 29.4 µM) | 6 (≈ 14.1 µM) | 12.5 (≈ 29.4 µM) | 6 (≈ 14.1 µM) | 6 (≈ 14.1 µM)
9 | CCCc1nn(CN2CCN(C)CC2)c(=S)n1/N=C/c1c[nH]nc1-c1ccc(Cl)cc1 | 3 (≈ 6.54 µM) | 3 (≈ 6.54 µM) | 3 (≈ 6.54 µM) | 3 (≈ 6.54 µM) | 3 (≈ 6.54 µM)
10 | Cc1ccc(-c2n[nH]cc2/C=N/n2c(-c3ccccc3)nn(CN3CCN(C)CC3)c2=S)cc1 | 3 (≈ 6.35 µM) | 6 (≈ 12.7 µM) | 6 (≈ 12.7 µM) | 12.5 (≈ 26.4 µM) | 3 (≈ 6.35 µM)
11 | COc1ccc(-c2n[nH]cc2/C=N/n2c(-c3ccccc3)nn(CN3CCN(C)CC3)c2=S)cc1 | 3 (≈ 6.14 µM) | 6 (≈ 12.3 µM) | 6 (≈ 12.3 µM) | 6 (≈ 12.3 µM) | 6 (≈ 12.3 µM)
12 | COc1ccc(-c2n[nH]cc2/C=N/n2c(C)nn(CN3CCN(C)CC3)c2=S)cc1 | 1.5 (≈ 3.52 µM) | 6 (≈ 14.1 µM) | 6 (≈ 14.1 µM) | 6 (≈ 14.1 µM) | 6 (≈ 14.1 µM)
13 | OC(Cn1cncn1)(Cn1cncn1)c1ccc(F)cc1F [FLUCONAZOLE] |  |  |  |  | 6 (≈ 19.6 µM)
14 | Cc1n[nH]cc1/C=N/n1c(-c2ccccc2)nn(CN2CCN(C)CC2)c1=S | 12.5 (≈ 31.5 µM) | 12.5 (≈ 31.5 µM) | 6 (≈ 15.1 µM) | 12.5 (≈ 31.5 µM) | 6 (≈ 15.1 µM)
